Activity calls are given as the source filed them. The calls are words filed in the database; no cut-off is given here.
Assays:
West Nile virus [1] = test: Antiviral activity against West Nile virus; type: functional, organism-based
Procedure, shortened: (§1)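 Huh7 cells (2.5 × 10^5 per well, overnight) infected with lineage 2 WNV at MOI 0.1 for 1 h at 37°C, washed, then compound added in 10-fold dilutions (final 100–0.01 μM) with DMSO as virus control. Agarose overlay, 4 days at 37°C, methanol fixation, crystal violet staining. PFU relative to DMSO; IC50 by exponential fit at 50% PFU. Duplicates, repeated at least twice.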

[2] = biological target: T1, ATP-dependent RNA helicase DDX1 (Homo sapiens, UniProt Q92499); test: Inhibition of human DDX1 helicase activity
T1 sequence (Q92499 whole entry): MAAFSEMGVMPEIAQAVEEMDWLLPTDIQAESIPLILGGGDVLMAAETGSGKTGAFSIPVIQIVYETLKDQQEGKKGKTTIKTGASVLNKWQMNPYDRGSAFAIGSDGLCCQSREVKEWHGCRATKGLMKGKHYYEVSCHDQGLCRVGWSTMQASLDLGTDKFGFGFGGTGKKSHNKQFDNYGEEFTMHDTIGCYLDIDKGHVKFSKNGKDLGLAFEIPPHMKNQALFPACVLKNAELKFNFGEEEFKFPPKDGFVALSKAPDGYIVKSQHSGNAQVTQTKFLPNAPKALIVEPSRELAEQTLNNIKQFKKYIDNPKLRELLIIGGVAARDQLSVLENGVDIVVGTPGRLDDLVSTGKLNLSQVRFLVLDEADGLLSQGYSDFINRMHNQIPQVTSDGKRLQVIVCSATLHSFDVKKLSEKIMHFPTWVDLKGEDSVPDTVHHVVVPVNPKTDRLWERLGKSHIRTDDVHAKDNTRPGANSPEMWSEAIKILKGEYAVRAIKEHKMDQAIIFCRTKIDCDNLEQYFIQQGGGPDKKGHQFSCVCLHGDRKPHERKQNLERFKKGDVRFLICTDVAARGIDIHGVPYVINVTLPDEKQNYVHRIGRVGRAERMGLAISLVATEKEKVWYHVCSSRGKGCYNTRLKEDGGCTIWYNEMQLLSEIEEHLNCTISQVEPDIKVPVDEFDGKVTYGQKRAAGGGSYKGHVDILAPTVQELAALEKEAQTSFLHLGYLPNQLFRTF

A549 = test: Cytotoxicity against human A549 cells after 3 days by MTT assay; type: cell-based; settings: A549, 72 h
Procedure, shortened: (§2)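 Confluent monolayers were washed with PBS and treated in DMEM with DMSO alone (control) or compound at final 100, 10, 1, 0.1, 0.01 μM. Cells were incubated 3 days at 37°C, then given MTT with absorbance read at 570 nm. Cytotoxicity was taken as the OD ratio of treated to DMSO wells, and CC50 was the concentration killing 50% of uninfected cells.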

West Nile virus [3] = test: Antiviral activity against West Nile virus infected in human HuH7 cells assessed as reduction in capsid protein levels at 1 uM added at 1 hr post infection by SDS-PAGE analysis; type: functional, organism-based
Procedure, shortened: (§3)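 Huh7 cells were infected with WNV at MOI 0.1, with compound at 1 µM added 1 h or 3 h after infection; a no-compound infected control was run alongside. Cell lysates were run on 10% SDS-PAGE and immunoblotted with anti-capsid polyclonal antibody, then peroxidase-conjugated anti-rabbit IgG.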

West Nile virus [4] = test: Antiviral activity against West Nile virus infected in human HuH7 cells assessed as reduction in genomic RNA at 1 uM added at 3 hrs hrs post viral infection by PCR analysis; type: functional, organism-based
Procedure, shortened: (§4)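 Huh7 cells infected with WNV at MOI 0.1; compound at 1 µM added 1 h or 3 h after infection. Total RNA (200 ng) reverse-transcribed with strand-specific primers for genomic or complementary WNV RNA, then quantified by real-time PCR against plasmid standards. Detection limit 10 copies. Means with standard deviation.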

[5] = biological target: ATP-dependent RNA helicase DDX3X (Homo sapiens, UniProt O00571); test: Inhibition of full length His-tagged human DDX3X expressed in Escherichia coli assessed as reduction in DDX3X helicase activity using FAM-labeled double stranded RNA as substrate after 40 mins by FRET assay relative to control
Procedure, shortened: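 Recombinant His-tagged full-length DDX3X expressed in E. coli, Ni-NTA purified. Unwinding of FAM-labelled dsRNA, with capture strand at 100 nM, in Tris-HCl pH 8, 70 mM KCl, 2 mM MgCl2, 2 mM DTT, 2 mM ATP. Started with DDX3X, 37°C, 40 min, fluorescence read every 30 s. Initial slope gives unwinding rate; IC50 by nonlinear regression of triplicates.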

[6] = Metabolic stability in human liver microsomes at 50 uM after 60 mins in presence of NADPH-generating system by LC-UV-MS analysis; type: ADME, Microsome; settings: read-out: Stability
Procedure, shortened: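 Compound at 50 μM final (DMSO ≤2%) incubated with human liver microsomes (0.2 mg/mL) and NADPH-generating system in 125 mM phosphate buffer pH 7.4, 37 °C, 60 min. Remaining compound measured by LC-ESI-MS in positive ion mode, with UV at 280 nm.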

[7] = Apparent permeability of the compound by PAMPA; type: ADME
Procedure, shortened: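 PAMPA: 0.5 mM donor solution in pH 7.4 phosphate buffer, diluted from 1 mM DMSO stock. Filter coated with 1% phosphatidylcholine in dodecane; acceptor 50% DMSO in buffer. Incubated 5 h at room temperature with shaking. Donor and acceptor quantified by LC-UV at 280 nm and Papp calculated. Three plates on different days.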

West Nile virus [8] = test: Antiviral activity against West Nile virus infected in human HuH7 cells assessed as reduction in complementary RNA at 1 uM added at 1 hr post viral infection by PCR analysis; type: functional, organism-based; procedure, shortened: as §4
West Nile virus [9] = test: Antiviral activity against West Nile virus infected in human HuH7 cells at 1 to 10 uM added after 3 hrs post infection by crystal violet staining based plaque reduction assay; type: functional, organism-based
Procedure, shortened: (§5)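 Huh7 cells infected with WNV at MOI 0.1; compound at 1 µM and 10 µM added at various times relative to infection. Read-out by viral plaque reduction assay. Means with standard deviation.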

West Nile virus [10] = test: Antiviral activity against West Nile virus infected in human HuH7 cells incubated for 4 days by crystal violet staining based plaque reduction assay; type: functional, organism-based; settings: Huh-7, 96 h; procedure, shortened: as §1
West Nile virus [11] = test: Antiviral activity against West Nile virus infected in human HuH7 cells at 1 to 10 uM added before 2 hrs post infection by crystal violet staining based plaque reduction assay; type: functional, organism-based; procedure, shortened: as §5
West Nile virus [12] = test: Antiviral activity against West Nile virus infected in human A549 cells incubated for 4 days by crystal violet staining based plaque reduction assay; type: functional, organism-based; settings: A549, 96 h
Procedure, shortened: (§6)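 Cell monolayers at 80–90% confluence were infected with WNV lineage 2 strain at MOI 0.1 for 1 h at 37°C with 5% CO2, then washed. DMSO vehicle or compound (final 100, 10, 1, 0.1, 0.01 μM) was added in duplicate under a 0.5% agarose overlay. Ribavirin served as reference. After methanol fixation and 0.1% crystal violet staining, PFU were expressed relative to DMSO control. IC50 was interpolated at 50% PFU; experiments were repeated at least twice.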

West Nile virus [13] = test: Antiviral activity against West Nile virus infected in human HuH7 cells assessed as reduction in capsid protein levels at 1 uM added at 3 hrs post infection by SDS-PAGE analysis; type: functional, organism-based; procedure, shortened: as §3
West Nile virus [14] = test: Antiviral activity against West Nile virus infected in African green monkey Vero cells incubated for 4 days by crystal violet staining based plaque reduction assay; type: functional, organism-based; settings: 96 h; procedure, shortened: as §6
Huh-7 = test: (§7) Cytotoxicity against human HuH7 cells after 3 days by MTT assay; type: cell-based; settings: Homo sapiens, Huh-7, 72 h
Procedure, shortened: (§8)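 Huh7 cells (2.5 × 10^4 per well) adhered overnight. Confluent monolayers washed, then treated with compound (final 100–0.01 μM) or DMSO control for 3 days at 37°C. Viability by MTT, absorbance 570 nm, expressed relative to DMSO-treated cells.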

West Nile virus [15] = test: Antiviral activity against West Nile virus infected in human HuH7 cells assessed as reduction in genomic RNA at 1 uM added at 1 hr post viral infection by PCR analysis; type: functional, organism-based; procedure, shortened: as §4
Vero = test: Cytotoxicity against African green monkey Vero cells after 3 days by MTT assay; type: cell-based; settings: Chlorocebus sabaeus, 72 h; procedure, shortened: as §2
[16] = as §7; type: cell-based, Huh-7; settings: human, HuH7 cells; procedure, shortened: as §8

ATP-dependent RNA helicase DDX3X, sequence (O00571 2-662 limits assumed): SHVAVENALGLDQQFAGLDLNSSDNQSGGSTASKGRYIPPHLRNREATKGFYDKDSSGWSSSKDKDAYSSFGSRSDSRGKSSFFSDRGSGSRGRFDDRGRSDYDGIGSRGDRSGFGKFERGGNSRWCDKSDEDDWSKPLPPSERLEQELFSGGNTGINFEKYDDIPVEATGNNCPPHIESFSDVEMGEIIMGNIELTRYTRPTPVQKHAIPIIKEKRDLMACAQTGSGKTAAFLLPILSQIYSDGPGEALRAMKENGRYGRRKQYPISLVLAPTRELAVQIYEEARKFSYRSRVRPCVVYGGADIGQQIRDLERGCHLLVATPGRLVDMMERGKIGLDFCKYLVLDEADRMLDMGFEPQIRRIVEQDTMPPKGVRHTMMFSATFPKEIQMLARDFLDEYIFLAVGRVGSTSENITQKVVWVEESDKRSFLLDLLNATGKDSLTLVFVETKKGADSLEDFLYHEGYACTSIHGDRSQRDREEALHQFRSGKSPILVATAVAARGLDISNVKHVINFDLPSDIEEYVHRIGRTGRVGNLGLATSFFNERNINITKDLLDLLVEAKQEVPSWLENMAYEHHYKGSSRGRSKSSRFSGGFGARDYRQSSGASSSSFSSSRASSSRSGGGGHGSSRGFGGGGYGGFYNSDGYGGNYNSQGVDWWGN

## C[C@@]1(O)[C@H](O)[C@@H](CO)O[C@H]1n1cnc2c(N)ncnc21
West Nile virus [1]
  EC50: 5.1 µM

## CCCCc1cn(-c2cccc(S(=O)(=O)Nc3ccccc3C(F)(F)F)c2)nn1
[2]
  IC50: > 200 µM
A549
  IC50: 21.3 µM
West Nile virus [3]
  Activity: Active
West Nile virus [4]
  Activity: inactive
[5]
  inhibition: 98%
[6]
  remaining at 1 h, 50 µM: 99%
[7]
  Papp: 0.21 ×10⁻⁶ cm/s
West Nile virus [8]
  Activity: Active
West Nile virus [9]
  Activity: inactive
West Nile virus [10]
  EC50: 23.1 µM
West Nile virus [11]
  Activity: Active
West Nile virus [12]
  EC50: 3.4 µM
West Nile virus [13]
  Activity: inactive
West Nile virus [14]
  EC50: 12 µM
Huh-7
  IC50: > 200 µM
West Nile virus [15]
  Activity: Active
Vero
  IC50: > 200 µM

## O=S(=O)(Nc1ccccc1C(F)(F)F)c1cccc(-n2cc(C3CCCCC3)nn2)c1
[5]
  inhibition: 52%

## NC(=O)c1ncn([C@@H]2O[C@H](CO)[C@@H](O)[C@H]2O)n1 [RIBAVIRIN]
West Nile virus [1]
  EC50: 71.2 µM
West Nile virus [10]
  EC50: 90 to 95.5 µM
West Nile virus [12]
  EC50: 46 µM
West Nile virus [14]
  EC50: 95 µM
Huh-7
  IC50: > 200 µM

## COCCc1cn(-c2cccc(S(=O)(=O)Nc3ccccc3C(F)(F)F)c2)nn1
[5]
  inhibition: 67%

## CCCCc1cn(-c2cccc(S(=O)(=O)Nc3ccccc3C)c2)nn1
[5]
  inhibition: 59%
West Nile virus [10]
  EC50: 39.9 µM
[16]
  CC50 at 72 h: > 200 µM

## CCOC(=O)[C@@](C)(O)[C@@H]1C[C@@H](CO[Si](c2ccccc2)(c2ccccc2)C(C)(C)C)O[C@H]1n1cc(F)c(=O)[nH]c1=O
West Nile virus [1]
  EC50: 27 µM

## CCCCc1cn(-c2ccc(NC(=O)Nc3ccccc3C)cc2)nn1
[2]
  IC50: > 200 µM
[5]
  inhibition: 98%
[6]
  remaining at 1 h, 50 µM: 99%
West Nile virus [10]
  EC50: 8.8 µM
[16]
  CC50 at 72 h: > 200 µM

## CCOCc1cn(-c2cccc(S(=O)(=O)Nc3cccc(N4CCOCC4)c3)c2)nn1
[5]
  inhibition: inactive

## C[C@@]1(O)[C@H](O)[C@@H](CO)O[C@H]1n1cnc2c(=O)[nH]c(N)nc21 [2'-B-METHYL-GUANOSINE]
West Nile virus [1]
  EC50: 30 µM

## CCOCc1cn(-c2cccc(S(=O)(=O)Nc3ccccc3C(F)(F)F)c2)nn1
[5]
  inhibition: 98%
[6]
  remaining at 1 h, 50 µM: 97.1%
[7]
  Papp: 0.71 ×10⁻⁶ cm/s
West Nile virus [10]
  EC50: 65.9 µM
[16]
  CC50 at 72 h: > 200 µM

## CCCCc1cn(-c2cccc(S(=O)(=O)Nc3ccccc3OC)c2)nn1
[5]
  inhibition: 98%

Source: ChEMBL document CHEMBL4480403, “DDX3X Helicase Inhibitors as a New Strategy To Fight the West Nile Virus Infection” (J Med Chem, 2019)
